Most compounds without a hit are left out; they make up all but 1.5% or so of the library.
Cneo AK release = Cryptococcus neoformans lysis via adenylate kinase release; C. neoformans lysis, adenylate kinase release luminescence, 4 h; normalised: neutral wells 0, clomiphene wells 100; lysis activity, % at 15 µM; hit rate 0.2% among 360,000;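 active means mean lysis activity across replicates of at least 80%, whatever share of replicates individually reach that level; inactive means mean lysis activity below 80%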
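Test system: log-phase Cryptococcus neoformans yeast cells. Input: 5 × 10^6 yeast cells/mL. Medium: fresh YPD growth medium. Doses: single dose. Incubation: static 4 h at 37 °C with compound, 1 h detection. Measured by: luminescent adenylate kinase detection reagent. Read-out: signal increase indicating cell lysis. Benchmarks: Clomiphene.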
MITF TRPM1 HTS = activators of MITF-driven TRPM1 promoter activity in SK-MEL-5 cells | hit rate 0.75% among 300,000 | AID 588334 | activation, % at 12.5 µM | SK-MEL-5 TRPM1-promoter luciferase, 24 h; % of positive control, neutral wells = 0;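 active means mean activation of at least 80% with every replicate also reaching 80%; inconclusive means mean reaches 80% but some replicate falls short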
PGC1a acetyl inh = lowers PGC1a acetylation signal in U2OS cells; AlphaScreen anti-acetyl-lysine; with virally co-expressed GCN5 acetyltransferase; inhibition, % at 15.6 µM; hit rate 0.17% among 350,000;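 active means every replicate shows inhibition of at least 40%; inconclusive means mean inhibition at least 40% but some replicate below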
Wnt bcat act = activators of Wnt/beta-catenin signaling; hit rate 1.2% among 300,000; activation, % at 9.35 µM; Wnt/beta-catenin reporter cell assay, activator, plate reader; AID 743398; in the data active means activation above about 30%, passing the limit was not always enough; inconclusive means no clear call, values can overlap the other calls
Hits are given with their value.

What do the screens show for `O=C(CN1C(=O)NC2(CCCCCC2)C1=O)c1ccc(F)cc1`?
Cneo AK release: inactive; MITF TRPM1 HTS: inactive; Wnt bcat act: inactive

How did C[C@@H]1CN([C@H](C)CO)S(=O)(=O)c2ccc(C3=CCCCC3)cc2O[C@H]1CN(C)C(=O)Nc1ccc2c(c1)OCO2 do in these assays?
Cneo AK release: inactive; PGC1a acetyl inh: inactive

How did C[C@H]1CN([C@@H](C)CO)C(=O)c2cccc(NS(=O)(=O)c3cccs3)c2O[C@@H]1CN(C)CC1CC1 do in these assays?
Cneo AK release: inactive; PGC1a acetyl inh: inactive

What do the screens show for `c1ccc(SCc2nc(-c3ccccn3)no2)cc1`?
Cneo AK release: inactive; MITF TRPM1 HTS: 82.6; PGC1a acetyl inh: inactive

Results for O=S(=O)(N[C@@H]1CC[C@H](CCn2cc(C3(O)CCCC3)nn2)O[C@H]1CO)c1ccccc1 ?
Cneo AK release: inactive; PGC1a acetyl inh: inactive

Results for CC(C)C(=O)Nc1cccc(NC(=O)c2cc3ccccc3o2)c1 ?
Cneo AK release: inactive; PGC1a acetyl inh: inactive; Wnt bcat act: inactive

How did O=C(N[C@H]1C[C@@H]2O[C@@H](CO)CC[C@@H]2O[C@@H]1CCc1ccc(C#CC2CC2)cc1)c1cccc(F)c1 do in these assays?
PGC1a acetyl inh: inactive

How did Cc1ccc(NC(=O)c2ccc(C(C)(C)C)cc2)cc1[N+](=O)[O-] do in these assays?
Cneo AK release: inactive; MITF TRPM1 HTS: 121

How did CCCNC(=O)N(C)C[C@H]1Oc2ncc(-c3cccc(C#N)c3)cc2C(=O)N([C@H](C)CO)C[C@@H]1C do in these assays?
Cneo AK release: inactive; PGC1a acetyl inh: inactive

How did CCCC1CCC(c2ccc(OCC)cc2)=CC1=O (configuration not stated) do in these assays?
Cneo AK release: inactive; MITF TRPM1 HTS: inactive; PGC1a acetyl inh: inactive; Wnt bcat act: 53

What do the screens show for `Cc1cccc(NC(=O)CCSc2ccccc2)c1C`?
Cneo AK release: inactive; MITF TRPM1 HTS: inactive; PGC1a acetyl inh: inactive; Wnt bcat act: 52

How did CNC[C@@H]1OCCCC[C@@H](C)Oc2ccc(NC(=O)NC(C)C)cc2C(=O)N([C@@H](C)CO)C[C@H]1C do in these assays?
Cneo AK release: 87.8; PGC1a acetyl inh: inactive

What do the screens show for `Nc1ccccc1-c1nc2ccccc2[nH]1`?
Cneo AK release: inactive; MITF TRPM1 HTS: inactive; PGC1a acetyl inh: inactive; Wnt bcat act: 55

Results for COc1ccc2cc(-c3ccccc3)ncc2c1 ?
Cneo AK release: inactive; MITF TRPM1 HTS: inactive; PGC1a acetyl inh: inactive; Wnt bcat act: 32

What do the screens show for `O=C(C[C@@H]1C[C@@H]2c3cc(NC(=O)C4CCC4)ccc3O[C@@H]2[C@@H](CO)O1)NCc1ccc(-c2ccccc2)cc1`?
Cneo AK release: inactive; PGC1a acetyl inh: 80

Results for CC1(C)Cc2nc3sc4c(=O)[nH]cnc4c3cc2CS1 ?
Cneo AK release: inactive; MITF TRPM1 HTS: inactive; PGC1a acetyl inh: inactive

How did O=C(c1ccc(Cl)c(Cl)c1)c1cnc(Nc2ccccc2)s1 do in these assays?
Cneo AK release: inactive; MITF TRPM1 HTS: inactive; PGC1a acetyl inh: inactive; Wnt bcat act: inactive

How did Cc1cccc(OCCn2c(=O)sc3ccccc32)c1 do in these assays?
Cneo AK release: inactive; MITF TRPM1 HTS: 90.6; PGC1a acetyl inh: inactive

How did Nc1ccc(Nc2nc(-c3ccncc3)cs2)cc1 do in these assays?
Cneo AK release: inactive; MITF TRPM1 HTS: 120; PGC1a acetyl inh: inactive; Wnt bcat act: inactive

What do the screens show for `COc1cccc(/C=N/N2CCN(c3ccccc3OC)CC2)c1`?
Cneo AK release: inactive; MITF TRPM1 HTS: 108; PGC1a acetyl inh: inactive

How did Cc1ccc(-c2ccc([C@@H]3[C@@H](CO)N4CCCCN(S(=O)(=O)c5ccccc5C)C[C@@H]34)cc2)cc1 do in these assays?
Cneo AK release: inactive; PGC1a acetyl inh: inactive

What do the screens show for `O=C1/C(=C/c2ccco2)CCC1C1CCCC1` (configuration not stated)?
MITF TRPM1 HTS: inactive; PGC1a acetyl inh: inactive; Wnt bcat act: 37.9

How did N/C(=N\OC(=O)c1ccc2ccccc2c1)c1ccncc1 do in these assays?
Cneo AK release: inactive; MITF TRPM1 HTS: inconclusive; Wnt bcat act: 33.9

What do the screens show for `O=C(Nc1ccncc1)c1cc2ccccc2cc1O`?
MITF TRPM1 HTS: inactive; Wnt bcat act: 47

How did CCCNC(=O)Nc1nc2ccccc2s1 do in these assays?
MITF TRPM1 HTS: 126; PGC1a acetyl inh: inactive; Wnt bcat act: inconclusive

What do the screens show for `O=C(Nc1scc(-c2ccc(F)cc2)c1C(=O)O)c1ccco1`?
Cneo AK release: inactive; MITF TRPM1 HTS: inactive; PGC1a acetyl inh: inactive

How did CC(/C=N/NC(=O)c1cccs1)=C\c1ccccc1 do in these assays?
Cneo AK release: inactive; MITF TRPM1 HTS: 99; PGC1a acetyl inh: inactive; Wnt bcat act: inactive
